The record followed here is PubChem BioAssay.

Activity calls are given as the source filed them.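 The calls were made as follows, unless noted: active = viability at or under a set limit in both replicates, limit being median viability minus 3 SD (cut at about 48% in these data, passing the limit was not always enough); inconclusive = at or under the limit in just one replicate; inactive = at or above the limit in both replicates.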

The nature of assay [1]: reduced viability of SK-BR-3 breast cancer cells – cell-based, 24 h, human, pilot screen (AID 572;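 active = viability at or below 10% of carrier control in both of two separate runs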;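 also: compound exposure lasted between 18 and 24 h rather than exactly 24 h; 100% = carrier-treated control wells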). As to conditions: SK-BR-3 viability, CellTiter-Glo luminescence, at 10 µM, stronger effect = lower value. On the technique in general: ATP-based viability assays read luminescence as a measure of living cells.
Assay [2] is described as follows: HUVEC growth inhibition – cell-based, human, primary screen (AID 575;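 active = viability at or below 30% in both replicate assays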;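 also: 100% = median of untreated cell wells with 0.1% DMSO on each plate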). As to conditions: HUVEC proliferation, CellTiter-Glo luminescence, 72 h; at 10 µM; stronger effect = lower value. The gist of the method: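 Test system: primary human umbilical vein endothelial cells; medium: endothelial basal medium with 2% FBS plus growth supplements; dosing: 10 µM compound only; times: 72 h treatment at 37 °C; signal: CTG luminescence; read-out: % viability relative to median vehicle-well signal on each plate; control set: vehicle and MePR control wells; plate: 384-well, collagen-coated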

The nature of assay [3]: H69AR cell proliferation blockers – human, duplicate replicates, primary screen (AID 580).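 Also: 100% = mean luminescence of untreated wells and 0% = no signal.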 As to conditions: H69AR lung tumor cells viability, ATP luminescence, 72 h; at 10 µM; stronger effect = lower value.
Assay [4] can be described thus: MRP1 drug-resistance reversers in H69AR cells – cell-based, doxorubicin co-treatment, pilot screen (AID 601;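 active = viability loss from added drug above about 55%, and viability with drug at most 40%, in both replicates, limit read from the data, passing the limit was not always enough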). Conditions: CellTiter-Glo, 72 h, at 10 µM; for differential viability (reversal): stronger effect = higher value.
A short description of assay [5]: yeast transport mutant growth inhibition pilot in 384-well plates, post-Golgi transport modulator project (AID 636; in the data active = inhibition above about 31%). As to conditions: absorbance 615 nm, about 18 h, stronger effect = higher value.
A short description of assay [6]: growth suppression of yeast trafficking mutant, preliminary HTS, modulators of trafficking downstream of Golgi apparatus project, 1536-format plate, OD 615 nm (AID 637; in the data active = inhibition above about 30%). Conditions: yeast transport mutant growth, absorbance 615 nm, 18 h; stronger effect = higher value.
[7] abbreviates: H69AR cells + 2 uM doxorubicin, measured here: viability with 2 uM doxorubicin, stronger effect = lower value.
Where [8] appears, read: H69AR cells, compound alone cytotoxicity.

Usually viability stands for a read-out of living cells in per cent, often relative to untreated cells. In general, inhibition refers to the relative decrease from the control value, in per cent. As to `COC(=O)Cn1cnc2sc(C)c(S(=O)(=O)N3CCC(C)CC3)c2c1=O`, the viability was 85% (inactive) in assay [1]; 98.4% (inactive) in assay [2]; 91.3% (inactive) in assay [3]; 97.1% in assay [4] (setting [7]); 91.3% in assay [4] (setting [8]). Also, the differential viability (reversal) in assay [4] (H69AR cells + 2 uM doxorubicin) is -5.84% (inactive). Further, the inhibition in assay [5] is -1.64% (inactive); in assay [6], -0.91% (inactive).
With `CC(=O)OCC(=O)[C@@]1(O)CC[C@H]2[C@@H]3CCC4=CC(=O)CC[C@]4(C)[C@H]3[C@@H](O)C[C@@]21C`, the viability in assay [1] was 101% (inactive); in assay [2] it was 74.1% (inactive); in assay [3], 100% (inactive); in assay [4] (setting [7]), 97.7%; in assay [4] (setting [8]) it was 100%. In addition, the differential viability (reversal) in assay [4] (H69AR cells + 2 uM doxorubicin) is 2.38% (inactive). Also, the inhibition in assay [5] was -4.29% (inactive); in assay [6], -1.17% (inactive).
Consider `CC(=O)Nc1c(I)c(NC(C)=O)c(I)c(C(=O)O)c1I`, for which the viability was 89% (inactive) in assay [1]; 98.4% (inactive) in assay [2]; 103% (inactive) in assay [3]; 102% in assay [4] (setting [7]); 103% in assay [4] (setting [8]). Besides, in assay [4] (H69AR cells + 2 uM doxorubicin), the differential viability (reversal) was 1.03% (inactive). Also, the inhibition is -0.13% (inactive) in assay [5] and -3% (inactive) in assay [6].
Turning to `Cc1ccc(-c2nnc(N3CCN(C(=O)CN4C(=O)c5ccccc5C4=O)CC3)c3ccccc23)cc1`, the viability in assay [1] was 84% (inactive); in assay [2] it was 73% (inactive); in assay [3], 94% (inactive); in assay [4] (setting [7]), 94.3%; in assay [4] (setting [8]), 94%. The differential viability (reversal) in assay [4] (H69AR cells + 2 uM doxorubicin) is -0.335% (inactive). The figures for the inhibition in assay [5] and in assay [6] were -1.23% (inactive) and -4.03% (inactive), respectively.
In the case of `COc1ccc2c(C)nc(Nc3nc(C)cc(C)n3)nc2c1`, the viability in assay [1] is 84% (inactive); in assay [2], 114% (inactive); in assay [3] it was 87.3% (inactive); in assay [4] (setting [7]), 93.9%; in assay [4] (setting [8]), 87.3%. Moreover, the differential viability (reversal) in assay [4] (H69AR cells + 2 uM doxorubicin) is -6.58% (inactive). In addition, the values for the inhibition in assay [5] and in assay [6] were -6.08% (inactive) and 0% (inactive), respectively.
Regarding `c1ccc(OCc2nc(-c3ccccc3)no2)cc1`, the viability in assay [1] was 98% (inactive); in assay [2] it was 92.5% (inactive); in assay [3], 93.5% (inactive); in assay [4] (setting [7]), 89.9%; in assay [4] (setting [8]), 93.5%. The differential viability (reversal) in assay [4] (H69AR cells + 2 uM doxorubicin) is 3.62% (inactive). Further, the inhibition in assay [5] is 0.14% (inactive); in assay [6], 29.5% (inactive).
Regarding `Cc1cc(C)nc(N2CCC(C(=O)Nc3ccc(Oc4ccccc4)cc3)CC2)n1`, the viability in assay [1] is 67% (inactive); in assay [2], 105% (inactive); in assay [3], 88.9% (inactive); in assay [4] (setting [7]) it was 88.2%; in assay [4] (setting [8]), 88.9%. The differential viability (reversal) in assay [4] (H69AR cells + 2 uM doxorubicin) is 0.65% (inactive). For the same molecule, the inhibition was -8.36% (inactive) in assay [5] and 1.09% (inactive) in assay [6].
On to `C[C@]12C=CC(=O)C=C1CC[C@@H]1[C@@H]2[C@@H](O)C[C@@]2(C)[C@H]1CC[C@]2(O)C(=O)COC(=O)CCC(=O)O`, for which the viability in assay [1] was 112% (inactive); in assay [2], 80.3% (inactive); in assay [3], 84.4% (inactive); in assay [4] (setting [7]), 81.4%; in assay [4] (setting [8]) it was 84.4%. Moreover, the differential viability (reversal) in assay [4] (H69AR cells + 2 uM doxorubicin) is 2.96% (inactive). Besides, the inhibition in assay [5] is 1.95% (inactive); in assay [6] it was 1.33% (inactive).
Take `COC(=O)CSc1ncccc1-c1nc2ccccc2[nH]1`: the viability was 110% (inactive) in assay [1]; 96.9% (inactive) in assay [2]; 90.8% (inactive) in assay [3]; 91.5% in assay [4] (setting [7]); 90.8% in assay [4] (setting [8]). Also, the differential viability (reversal) in assay [4] (H69AR cells + 2 uM doxorubicin) was -0.73% (inactive). Also, the inhibition in assay [5] was -2.33% (inactive); in assay [6] it was -5.48% (inactive).
On to `O=C(c1cccc2c1C(=O)N(Cc1cccnc1)C2)N1CCN(c2ccccc2)CC1`, for which the viability in assay [1] is 127% (inactive); in assay [2], 97.3% (inactive); in assay [3], 93.3% (inactive); in assay [4] (setting [7]), 89.5%; in assay [4] (setting [8]) it was 93.3%. Further, the differential viability (reversal) in assay [4] (H69AR cells + 2 uM doxorubicin) was 3.83% (inactive). The inhibition in assay [5] is -4.93% (inactive); in assay [6], -1.09% (inactive).
In the case of `CC(C)(C)NC(=O)C(Cc1ccccc1)NS(=O)(=O)c1cccc2nsnc12` (stereo unspecified), the viability was 87% (inactive) in assay [1]; 105% (inactive) in assay [2]; 87.8% (inactive) in assay [3]; 95.3% in assay [4] (setting [7]); 87.8% in assay [4] (setting [8]). For the same molecule, the differential viability (reversal) in assay [4] (H69AR cells + 2 uM doxorubicin) was -7.5% (inactive). In addition, the inhibition is -9.86% (inactive) in assay [5] and -1.09% (inactive) in assay [6].
On to `CCCc1cc(=O)[nH]c(=S)[nH]1`, for which the viability is 101% (inactive) in assay [1]; 97% (inactive) in assay [2]; 84% (inactive) in assay [3]; 81.2% in assay [4] (setting [7]); 84% in assay [4] (setting [8]). Also, the differential viability (reversal) in assay [4] (H69AR cells + 2 uM doxorubicin) is 2.76% (inactive). The inhibition is 0.78% (inactive) in assay [5] and 0.17% (inactive) in assay [6].
